Data on 14 compounds can be found in ChEMBL document CHEMBL1125875, “Renin inhibitory peptides. Incorporation of polar, hydrophilic end groups into an active renin inhibitory peptide template and their evaluation in a human renin infused rat model and in conscious sodium-depleted monkeys” (J Med Chem, 1991).

Numbered stars: 1 amine (or outer) side, 2 acyl side, 3 side chain; on linkers, the order of the positions; unused ones are H or OH. Square brackets hold non-standard residues; d marks the D form. Peptide text beside a SMILES is read from it. * marks the point of attachment. ξ: configuration not given here. LeuΨ(ξCHOHCH2)Val = CC(C)C[C@H](N[*:1])C(O)C[C@H](C(=O)[*:2])C(C)C; X1 = CC(C)[C@H](C[C@H](O)[C@H](CC1CCCCC1)N[*:1])C(=O)[*:2]; Suberoyl(NMe-taurine) = CN(CCS(=O)(=O)O)C(=O)CCCCCCC(=O)*; X3 = CC(C)C[C@H](N[*:1])[C@@H](O)C[C@H](C(=O)[*:2])C(C)C; NH(2-picolyl-N-oxide) = [O-][n+]1ccccc1CN*; γGlu = O=C(O)[C@H](CCC(=O)[*:2])N[*:1]; NMeH = CN[C@@H](Cc1c[nH]cn1)C(=O)O; NHCH2(2-pyridyl) = c1ccc(CN*)nc1; X4 = O=C(CCCO[P+]([O-])(O)O)*; X5 = O=C(CCCOP(=O)(O)O)*; X2 = O=C(COP(=O)(O)O)*

The target in this assay is T1, Renin (Homo sapiens, UniProt P00797).
T1 sequence (P00797 whole entry): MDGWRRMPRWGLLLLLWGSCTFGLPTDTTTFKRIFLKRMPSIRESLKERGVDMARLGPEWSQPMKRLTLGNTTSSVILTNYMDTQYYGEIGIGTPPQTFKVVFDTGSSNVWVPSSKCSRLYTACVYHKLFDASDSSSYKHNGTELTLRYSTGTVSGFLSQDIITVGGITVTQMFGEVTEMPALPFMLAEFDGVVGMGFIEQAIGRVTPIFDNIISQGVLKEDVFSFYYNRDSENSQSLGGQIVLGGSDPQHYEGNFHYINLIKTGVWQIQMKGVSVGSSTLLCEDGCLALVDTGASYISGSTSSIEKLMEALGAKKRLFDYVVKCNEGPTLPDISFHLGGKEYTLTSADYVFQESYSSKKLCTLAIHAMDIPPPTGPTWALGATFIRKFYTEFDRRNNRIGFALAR
Briefly: Inhibition of human plasma renin. It is filed as cell-free. The essentials:
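IC50 taken as the inhibitor concentration at which 50% of renin enzymatic activity remains.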

As a reminder, the IC50 is the concentration needed to halve the response being measured. A low value points to greater potency. `CC(C)CCNC(=O)[C@@H](C[C@H](O)[C@H](CC1CCCCC1)NC(=O)[C@H](Cc1c[nH]cn1)N(C)C(=O)[C@H](Cc1ccccc1)NC(=O)CC(C)(C)N)C(C)C` showed an IC50 of 0.41 nM.
To `CC[C@H](C)[C@H](NC(=O)[C@@H](C[C@H](O)[C@H](CC(C)C)NC(=O)[C@H](Cc1c[nH]cn1)N(C)C(=O)[C@H](Cc1ccccc1)NC(=O)CCCCCCC(=O)N(C)CCS(=O)(=O)O)C(C)C)C(=O)NCc1ccccn1` belongs 0.66 nM; to `CC(C)CCNC(=O)[C@@H](C[C@H](O)[C@H](CC1CCCCC1)NC(=O)[C@H](Cc1c[nH]cn1)N(C)C(=O)[C@H](Cc1ccccc1)NC(=O)[C@@H]1CCCN1C(=O)CC[C@H](N)C(=O)O)C(C)C`, 0.28 nM; to `CC[C@H](C)[C@H](NC(=O)[C@@H](C[C@H](O)[C@H](CC1CCCCC1)NC(=O)[C@H](Cc1c[nH]cn1)N(C)C(=O)[C@H](Cc1ccccc1)NC(=O)CC(C)(C)N)C(C)C)C(=O)NCc1cccc[n+]1[O-]`, 0.43 nM.
`CC[C@H](C)[C@H](NC(=O)[C@@H](C[C@H](O)[C@H](CC1CCCCC1)NC(=O)[C@H](Cc1c[nH]cn1)N(C)C(=O)[C@H](Cc1ccccc1)NC(=O)CC(C)(C)N)C(C)C)C(=O)NCc1ccccn1` showed an IC50 of 0.29 nM.
In the case of `CC[C@H](C)[C@H](NC(=O)[C@@H](C[C@H](O)[C@H](CC(C)C)NC(=O)[C@H](Cc1c[nH]cn1)N(C)C(=O)[C@H](Cc1ccccc1)NC(=O)CCCCCCC(=O)N(C)CCS(=O)(=O)O)C(C)C)C(=O)NCc1cccc[n+]1[O-]`, it took 1.2 nM to reach half-maximal inhibition (IC50).
`CC[C@H](C)[C@H](NC(=O)[C@@H](CC(O)[C@H](CC(C)C)NC(=O)[C@H](Cc1c[nH]cn1)N(C)C(=O)[C@H](Cc1ccccc1)NC(=O)[C@@H]1CCCN1C(=O)COP(=O)(O)O)C(C)C)C(=O)NCc1cccc[n+]1[O-]` (some centres undefined) (X2-PF[NMeH][LeuΨ(ξCHOHCH2)Val]I-{NH(2-picolyl-N-oxide)}): the IC50 stood at 2.5 nM.
On to `CC[C@H](C)[C@H](NC(=O)[C@@H](C[C@H](O)[C@H](CC(C)C)NC(=O)[C@H](Cc1c[nH]cn1)N(C)C(=O)[C@H](Cc1ccccc1)NC(=O)[C@@H]1CCCN1C(=O)COP(=O)(O)O)C(C)C)C(=O)NCc1ccccn1` (X2-PF[NMeH][X3]I-{NHCH2(2-pyridyl)}), for which the IC50 came to 1.6 nM.
As for `CC[C@H](C)[C@H](NC(=O)[C@@H](CC(O)[C@H](CC(C)C)NC(=O)[C@H](Cc1cnc[nH]1)N(C)C(=O)[C@H](Cc1ccccc1)NC(=O)[C@@H]1CCCN1C(=O)CCCO[P+]([O-])(O)O)C(C)C)C(=O)NCc1cccc[n+]1[O-]` (some centres undefined) (X4-PF[NMeH][LeuΨ(ξCHOHCH2)Val]I-{NH(2-picolyl-N-oxide)}), inhibition was half-maximal at 1.9 nM (IC50).
In the case of `CC[C@H](C)[C@H](NC(=O)[C@@H](C[C@H](O)[C@H](CC(C)C)NC(=O)[C@H](Cc1c[nH]cn1)N(C)C(=O)[C@H](Cc1ccccc1)NC(=O)[C@@H]1CCCN1C(=O)CCCOP(=O)(O)O)C(C)C)C(=O)NCc1ccccn1` (X5-PF[NMeH][X3]I-{NHCH2(2-pyridyl)}), half-maximal inhibition (IC50) required 0.45 nM.
As to `CC[C@H](C)[C@H](NC(=O)[C@@H](CC(O)[C@H](CC(C)C)NC(=O)[C@H](Cc1c[nH]cn1)N(C)C(=O)[C@H](Cc1ccccc1)NC(=O)[C@@H]1CCCN1C(=O)CCCCCCC(=O)N(C)CCS(=O)(=O)O)C(C)C)C(=O)NCc1cccc[n+]1[O-]` (some centres undefined) ({Suberoyl(NMe-taurine)}-PF[NMeH][LeuΨ(ξCHOHCH2)Val]I-{NH(2-picolyl-N-oxide)}), the IC50 stood at 0.31 nM.
`CC[C@H](C)[C@H](NC(=O)[C@@H](CC(O)[C@H](CC(C)C)NC(=O)[C@H](Cc1c[nH]cn1)N(C)C(=O)[C@H](Cc1ccccc1)NC(=O)[C@@H]1CCCN1C(=O)CCCCCCC(=O)N(C)CCS(=O)(=O)O)C(C)C)C(=O)NCc1ccccn1` (some centres undefined) ({Suberoyl(NMe-taurine)}-PF[NMeH][LeuΨ(ξCHOHCH2)Val]I-{NHCH2(2-pyridyl)}) returned an IC50 of 1.8 nM.
`CC[C@H](C)[C@H](NC(=O)[C@@H](C[C@H](O)[C@H](CC1CCCCC1)NC(=O)[C@H](Cc1c[nH]cn1)N(C)C(=O)[C@H](Cc1ccccc1)NC(=O)[C@@H]1CCCN1C(=O)CC[C@H](N)C(=O)O)C(C)C)C(=O)NCc1cccc[n+]1[O-]` (γGlu-PF[NMeH][X1]I-{NH(2-picolyl-N-oxide)}) showed an IC50 of 0.32 nM.
As for `CC[C@H](C)[C@H](NC(=O)[C@@H](C[C@H](O)[C@H](CC1CCCCC1)NC(=O)[C@H](Cc1c[nH]cn1)N(C)C(=O)[C@H](Cc1ccccc1)NC(=O)[C@@H]1CCCN1C(=O)CC[C@H](N)C(=O)O)C(C)C)C(=O)NCc1ccccn1` (γGlu-PF[NMeH][X1]I-{NHCH2(2-pyridyl)}), the IC50 is 0.29 nM.
